In ChEMBL document CHEMBL1122270, “N-(4-substituted-thiazolyl)oxamic acid derivatives, a new series of potent, orally active antiallergy agents” (1983):

Legend:
Assay type in all cases: functional
Rattus norvegicus [1] = assay: Antiallergic activity by rat passive cutaneous anaphylaxis (PCA) assay when administered per orally; details: po
In short: (§1)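 Rats were passively sensitized intradermally with diluted reaginic anti-ovalbumin serum 24 h before challenge. Compound was suspended in 1% acacia and dosed by oral feeding needle at 1 mL/kg. After 20-30 min, rats were challenged with 0.02 mg ovalbumin in 0.5 mL 2% Evans Blue. Blued areas were measured 30 min after challenge. Six rats per dose; ED50 is 50% area reduction from control, with 95% confidence limits.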

Rattus norvegicus [2] = assay: antiallergic activity by rat passive cutaneous anaphylaxis (PCA) assay when administered iv
In short: (§2)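 Male rats sensitized by id injection of diluted rat anti-ovalbumin reaginic serum (0.1 mL each side of shaved back). 24 h later, compound in saline was mixed with 5 mg ovalbumin in 0.5 mL 2% Evans Blue and given iv at 1 mL/kg. Blued-spot diameters were read 30 min later. Six rats per group; ED50 is 50% area reduction versus control, with 95% confidence limits.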

Rattus norvegicus [3] = assay: Antiallergic activity by rat passive cutaneous anaphylaxis (PCA) assay when administered iv;value ranges between (0.01-0.04.); in short: as §2
Rattus norvegicus [4] = assay: Antiallergic activity by rat passive cutaneous anaphylaxis (PCA) assay when administered per orally;value ranges between (0.7-1.6); details: po; in short: as §1
Rattus norvegicus [5] = assay: Antiallergic activity by rat passive cutaneous anaphylaxis (PCA) assay when administered per orally;value ranges between (1.3-23).; details: po; in short: as §1
Rattus norvegicus [6] = assay: Antiallergic activity by rat passive cutaneous anaphylaxis (PCA) assay when administered per orally;value ranges between (1.0-6.6).; details: po; in short: as §1
Rattus norvegicus [7] = assay: Antiallergic activity by rat passive cutaneous anaphylaxis (PCA) assay when administered perorally; value ranges between […]; details: po; in short: as §1
Rattus norvegicus [8] = assay: Antiallergic activity by rat passive cutaneous anaphylaxis (PCA) assay when administered per orally;value ranges between (4.67-21.77); details: po; in short: as §1
Rattus norvegicus [9] = assay: Antiallergic activity by rat passive cutaneous anaphylaxis (PCA) assay when administered perorally; details: po; in short: as §1
Rattus norvegicus [10] = assay: Antiallergic activity by rat passive cutaneous anaphylaxis (PCA) assay when administered per orally;value ranges between (0.91-5.2); details: po; in short: as §1
Rattus norvegicus [11] = assay: Antiallergic activity by rat passive cutaneous anaphylaxis (PCA) assay when administered per orally;value ranges between (3.44-9.04); details: po; in short: as §1
Rattus norvegicus [12] = assay: Antiallergic activity by rat passive cutaneous anaphylaxis (PCA) assay when administered per orally;value ranges between (1.02-2.15).; details: po; in short: as §1
Rattus norvegicus [13] = assay: Antiallergic activity by rat passive cutaneous anaphylaxis (PCA) assay when administered per orally;value ranges between( 0.5-2.9).; details: po; in short: as §1
Rattus norvegicus [14] = assay: Antiallergic activity by rat passive cutaneous anaphylaxis (PCA) assay when administered per orally;value ranges between (0.18-1.48).; details: po; in short: as §1

SMILES	ED50 (Rattus norvegicus [1])	also measured
CCOC(=O)C(=O)Nc1nc(-c2cccc(OC)c2)cs1	~20 mg/kg	–
CCOC(=O)C(=O)Nc1nc(-c2ccc(N3CCOCC3)cc2)cs1	> 100 mg/kg	–
COc1ccccc1-c1csc(NC(=O)C(=O)O)n1	–	ED50 (Rattus norvegicus [2]): > 1 mg/kg
O=C(O)C(=O)Nc1nc(-c2ccc(O)cc2)cs1	> 3 mg/kg	ED50 (Rattus norvegicus [2]): ~0.1 mg/kg
CCOC(=O)C(=O)Nc1nc(-c2ccc(O)cc2)cs1	~15 mg/kg	–
CCOC(=O)C(=O)Nc1nc(-c2ccccn2)cs1	~10 mg/kg	–
CCOC(=O)C(=O)Nc1nc(-c2ccc(Sc3ccccc3)cc2)cs1	> 3 mg/kg	–
CN(C)c1ccc(-c2csc(NC(=O)C(=O)O)n2)cc1	–	ED50 (Rattus norvegicus [3]): 0.02 mg/kg; ED50 (Rattus norvegicus [4]): 1.1 mg/kg
Cc1cc(C)c(-c2csc(NC(=O)C(=O)O)n2)c(O)c1.NCCO	> 10 mg/kg	–
CCOC(=O)C(=O)Nc1nc(-c2ccccc2OC)cs1	> 30 mg/kg	ED50 (Rattus norvegicus [2]): ~1 mg/kg
O=C(O)C(=O)Nc1ncc(-c2ccccc2)s1	–	ED50 (Rattus norvegicus [2]): ~0.3 mg/kg; ED50 (Rattus norvegicus [5]): 4.03 mg/kg
CCOC(=O)C(=O)Nc1nc(-c2ccc([N+](=O)[O-])cc2)cs1	> 100 mg/kg	–
CCOC(=O)C(=O)Nc1ncc(-c2ccccc2)s1	~10 mg/kg	–
NCCO.O=C(O)C(=O)Nc1nc(-c2cccc(O)c2)cs1	3 mg/kg	ED50 (Rattus norvegicus [2]): ~0.1 mg/kg
CCOC(=O)C(=O)Nc1nc(-c2ccc(Oc3ccccc3)cc2)cs1	> 30 mg/kg	–
CCOC(=O)C(=O)Nc1nc(-c2ccc(O)c(C(C)=O)c2)cs1	–	ED50 (Rattus norvegicus [6]): 2.6 mg/kg
CCOC(=O)C(=O)Nc1nc(-c2ccccc2O)cs1	–	ED50 (Rattus norvegicus [7]): 8.2 mg/kg
CCOC(=O)C(=O)Nc1nc(C)c(C)s1	> 10 mg/kg	–
CCOC(=O)c1ccc(-c2csc(NC(=O)C(=O)OC)n2)cc1	> 10 mg/kg	–
CCOC(=O)C(=O)Nc1nc(-c2cc(OC)c(OC)c(OC)c2)cs1	–	ED50 (Rattus norvegicus [8]): 14.5 mg/kg

SMILES	ED50 (Rattus norvegicus [1])	also measured
CCOC(=O)C(=O)Nc1ccc(-c2csc(NC(=O)C(=O)OCC)n2)cc1	> 30 mg/kg	–
COc1ccc(OC)c(-c2csc(NC(=O)C(=O)O)n2)c1.NCCO	~7 mg/kg	ED50 (Rattus norvegicus [2]): ~0.3 mg/kg
NC(=O)C(=O)Nc1nc(-c2ccccc2)cs1	–	ED50 (Rattus norvegicus [9]): ~1 mg/kg
CCOC(=O)C(=O)Nc1nc(-c2ccco2)cs1	–	ED50 (Rattus norvegicus [10]): 2.2 mg/kg
NCCO.NCCO.O=C(O)C(=O)Nc1ccc(-c2csc(NC(=O)C(=O)O)n2)cc1	> 10 mg/kg	–
CCOC(=O)C(=O)Nc1nc(-c2cccnc2)cs1	~10 mg/kg	–
CCOC(=O)C(=O)Nc1nc(-c2c(C)cc(C)cc2O)cs1	~10 mg/kg	–
COc1cc(-c2csc(NC(=O)C(=O)O)n2)cc(OC)c1OC.NCCO	–	ED50 (Rattus norvegicus [2]): 1 mg/kg; ED50 (Rattus norvegicus [11]): 5.8 mg/kg
NC(=O)C(=O)Nc1nc(-c2ccc3c(c2)OCCO3)cs1	> 30 mg/kg	–
NC(=O)C(=O)Nc1nc(-c2ccc3c(c2)CCCC3)cs1	> 10 mg/kg	–
COc1ccc(-c2csc(NC(=O)C(=O)O)n2)cc1OC	–	ED50 (Rattus norvegicus [12]): 1.48 mg/kg
CCOC(=O)C(=O)Nc1nc(-c2ccc(F)cc2)cs1	> 10 mg/kg	–
CCOC(=O)C(=O)Nc1nc(-c2ccc3c(c2)N(C(C)=O)c2ccccc2S3)cs1	> 10 mg/kg	–
CCOC(=O)C(=O)Nc1nc(-c2ccc3c(c2)CCCC3)cs1	> 10 mg/kg	–
CCOC(=O)C(=O)Nc1nc(-c2ccncc2)cs1	–	ED50 (Rattus norvegicus [13]): 1.2 mg/kg
CCOC(=O)C(=O)Nc1nc(-c2ccc3c(c2)Sc2ccccc2S3)cs1	> 10 mg/kg	–
Cc1sc(NC(=O)C(=O)O)nc1-c1ccc2c(c1)OCCO2	–	ED50 (Rattus norvegicus [14]): 0.5 mg/kg
O=C(O)C(=O)Nc1nc(-c2ccc(-c3ccccc3)cc2O)cs1	> 30 mg/kg	–
CCOC(=O)C(=O)Nc1nc(-c2ccc(-c3ccccc3)cc2O)cs1	> 10 mg/kg	–
CCOC(=O)C(=O)Nc1nc(-c2ccc(OC)cc2OC)cs1	> 30 mg/kg	–
